Active and inactive are the calls of the source. The calls are words filed in the database; no cut-off is given here.
What was measured:
Cytochrome P450 2C9 = Cytochrome P450 2C9 (Homo sapiens, UniProt P11712); test: Inhibition of human CYP2C9 expressed in baculovirus infected insect cells using beetle D-luciferin as substrate preincubated for 30 mins followed by NADPH addition and measured after 30 mins by CYP450-Glo assay
Cytochrome P450 2D6 = Cytochrome P450 2D6 (Homo sapiens, UniProt P10635); test: Inhibition of human CYP2D6 expressed in baculovirus infected insect cells using beetle D-luciferin as substrate preincubated for 30 mins followed by NADPH addition and measured after 30 mins by CYP450-Glo assay
Cytochrome P450 2D6, sequence (P10635 whole entry): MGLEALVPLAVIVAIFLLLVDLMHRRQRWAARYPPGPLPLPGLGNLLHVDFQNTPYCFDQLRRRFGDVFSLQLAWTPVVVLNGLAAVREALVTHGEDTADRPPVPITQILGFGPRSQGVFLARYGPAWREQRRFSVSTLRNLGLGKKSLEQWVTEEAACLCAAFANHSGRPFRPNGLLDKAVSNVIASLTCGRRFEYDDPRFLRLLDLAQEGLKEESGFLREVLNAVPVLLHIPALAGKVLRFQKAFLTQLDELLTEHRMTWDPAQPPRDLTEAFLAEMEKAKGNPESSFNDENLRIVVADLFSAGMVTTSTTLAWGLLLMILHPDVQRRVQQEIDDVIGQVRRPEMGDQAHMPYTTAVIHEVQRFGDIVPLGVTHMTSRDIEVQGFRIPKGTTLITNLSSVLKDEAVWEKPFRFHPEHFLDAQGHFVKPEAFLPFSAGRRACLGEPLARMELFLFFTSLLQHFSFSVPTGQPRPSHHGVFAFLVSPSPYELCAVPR

Cytochrome P450 2C19 = Cytochrome P450 2C19 (Homo sapiens, UniProt P33261); test: Inhibition of human CYP2C19 expressed in baculovirus infected insect cells using beetle D-luciferin as substrate preincubated for 30 mins followed by NADPH addition and measured after 30 mins by CYP450-Glo assay
Cytochrome P450 2C19, sequence (P33261 whole entry): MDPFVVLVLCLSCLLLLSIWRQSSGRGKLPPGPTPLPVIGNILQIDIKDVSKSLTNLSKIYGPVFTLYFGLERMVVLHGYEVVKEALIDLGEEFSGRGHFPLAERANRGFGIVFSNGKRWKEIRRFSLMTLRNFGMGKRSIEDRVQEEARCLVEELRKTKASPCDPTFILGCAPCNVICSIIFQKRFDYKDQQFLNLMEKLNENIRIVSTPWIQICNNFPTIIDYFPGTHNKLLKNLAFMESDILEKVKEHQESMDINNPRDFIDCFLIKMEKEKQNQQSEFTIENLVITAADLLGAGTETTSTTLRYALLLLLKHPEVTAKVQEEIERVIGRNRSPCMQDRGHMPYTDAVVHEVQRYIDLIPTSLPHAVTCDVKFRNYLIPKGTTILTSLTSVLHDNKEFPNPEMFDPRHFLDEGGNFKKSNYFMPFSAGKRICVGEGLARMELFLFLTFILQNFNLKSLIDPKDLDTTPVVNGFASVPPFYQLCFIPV

Cytochrome P450 1A2 = target: T1, Cytochrome P450 1A2 (Homo sapiens, UniProt P05177); test: Inhibition of human CYP1A2 expressed in baculovirus infected insect cells using beetle D-luciferin as substrate preincubated for 30 mins followed by NADPH addition and measured after 30 mins by CYP450-Glo assay
T1 sequence (P05177 whole entry): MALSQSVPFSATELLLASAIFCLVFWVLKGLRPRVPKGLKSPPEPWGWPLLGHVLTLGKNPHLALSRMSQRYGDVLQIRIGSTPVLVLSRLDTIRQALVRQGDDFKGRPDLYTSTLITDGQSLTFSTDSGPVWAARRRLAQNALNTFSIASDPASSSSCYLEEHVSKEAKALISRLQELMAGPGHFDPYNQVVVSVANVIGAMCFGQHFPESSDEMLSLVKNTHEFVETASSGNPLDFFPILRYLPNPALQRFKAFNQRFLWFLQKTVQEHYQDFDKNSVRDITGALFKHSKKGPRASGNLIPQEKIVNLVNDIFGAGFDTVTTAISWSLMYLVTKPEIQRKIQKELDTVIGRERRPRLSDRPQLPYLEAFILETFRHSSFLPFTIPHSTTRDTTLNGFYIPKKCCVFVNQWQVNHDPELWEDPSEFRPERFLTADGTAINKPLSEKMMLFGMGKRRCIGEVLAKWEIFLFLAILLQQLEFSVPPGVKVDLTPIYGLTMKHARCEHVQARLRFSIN

Trypanosoma cruzi = test: Growth inhibition of trypomastigote form of Trypanosoma cruzi Y infected in human U2OS cells at 50 uM measured after 72 hrs by DRAQ5 DNA dye based confocal microscopic analysis relative to control; assay type: organism-based; conditions: for inhibition at 50 µM: Trypanosoma cruzi, Y, U2OS, read-out: GI; for growth inhibition (GI): trypanosoma cruzi, 50 µM
Cytochrome P450 3A4 = Cytochrome P450 3A4 (Homo sapiens, UniProt P08684); test: Inhibition of human CYP3A4 expressed in baculovirus infected insect cells using beetle D-luciferin as substrate preincubated for 30 mins followed by NADPH addition and measured after 30 mins by CYP450-Glo assay
Cytochrome P450 3A4, sequence (P08684 whole entry): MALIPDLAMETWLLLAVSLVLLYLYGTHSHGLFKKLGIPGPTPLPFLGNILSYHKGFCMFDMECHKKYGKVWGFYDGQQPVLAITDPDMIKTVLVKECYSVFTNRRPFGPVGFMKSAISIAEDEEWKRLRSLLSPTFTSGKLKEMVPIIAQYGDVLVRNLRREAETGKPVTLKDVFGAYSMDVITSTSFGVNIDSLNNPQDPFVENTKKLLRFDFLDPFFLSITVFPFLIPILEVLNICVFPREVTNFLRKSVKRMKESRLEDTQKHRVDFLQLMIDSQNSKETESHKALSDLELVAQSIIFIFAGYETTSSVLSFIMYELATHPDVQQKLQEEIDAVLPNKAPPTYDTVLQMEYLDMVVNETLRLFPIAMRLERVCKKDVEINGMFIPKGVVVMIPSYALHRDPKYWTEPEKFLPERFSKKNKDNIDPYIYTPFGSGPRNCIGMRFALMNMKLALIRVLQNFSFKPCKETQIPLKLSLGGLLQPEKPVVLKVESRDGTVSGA

Trypanosoma brucei [1] = test: Growth inhibition of Trypanosoma brucei bloodstream forms at 10 uM measured after 72 hrs by resazurin-based fluorescence assay relative to control; assay type: organism-based; conditions: for inhibition at 10 µM: Trypanosoma brucei, read-out: GI
[2] = target: Voltage-gated inwardly rectifying potassium channel KCNH2 (Homo sapiens, UniProt Q12809); test: Displacement of Tracer Red from human ERG by fluorescence polarization assay
Voltage-gated inwardly rectifying potassium channel KCNH2, sequence (Q12809 whole entry): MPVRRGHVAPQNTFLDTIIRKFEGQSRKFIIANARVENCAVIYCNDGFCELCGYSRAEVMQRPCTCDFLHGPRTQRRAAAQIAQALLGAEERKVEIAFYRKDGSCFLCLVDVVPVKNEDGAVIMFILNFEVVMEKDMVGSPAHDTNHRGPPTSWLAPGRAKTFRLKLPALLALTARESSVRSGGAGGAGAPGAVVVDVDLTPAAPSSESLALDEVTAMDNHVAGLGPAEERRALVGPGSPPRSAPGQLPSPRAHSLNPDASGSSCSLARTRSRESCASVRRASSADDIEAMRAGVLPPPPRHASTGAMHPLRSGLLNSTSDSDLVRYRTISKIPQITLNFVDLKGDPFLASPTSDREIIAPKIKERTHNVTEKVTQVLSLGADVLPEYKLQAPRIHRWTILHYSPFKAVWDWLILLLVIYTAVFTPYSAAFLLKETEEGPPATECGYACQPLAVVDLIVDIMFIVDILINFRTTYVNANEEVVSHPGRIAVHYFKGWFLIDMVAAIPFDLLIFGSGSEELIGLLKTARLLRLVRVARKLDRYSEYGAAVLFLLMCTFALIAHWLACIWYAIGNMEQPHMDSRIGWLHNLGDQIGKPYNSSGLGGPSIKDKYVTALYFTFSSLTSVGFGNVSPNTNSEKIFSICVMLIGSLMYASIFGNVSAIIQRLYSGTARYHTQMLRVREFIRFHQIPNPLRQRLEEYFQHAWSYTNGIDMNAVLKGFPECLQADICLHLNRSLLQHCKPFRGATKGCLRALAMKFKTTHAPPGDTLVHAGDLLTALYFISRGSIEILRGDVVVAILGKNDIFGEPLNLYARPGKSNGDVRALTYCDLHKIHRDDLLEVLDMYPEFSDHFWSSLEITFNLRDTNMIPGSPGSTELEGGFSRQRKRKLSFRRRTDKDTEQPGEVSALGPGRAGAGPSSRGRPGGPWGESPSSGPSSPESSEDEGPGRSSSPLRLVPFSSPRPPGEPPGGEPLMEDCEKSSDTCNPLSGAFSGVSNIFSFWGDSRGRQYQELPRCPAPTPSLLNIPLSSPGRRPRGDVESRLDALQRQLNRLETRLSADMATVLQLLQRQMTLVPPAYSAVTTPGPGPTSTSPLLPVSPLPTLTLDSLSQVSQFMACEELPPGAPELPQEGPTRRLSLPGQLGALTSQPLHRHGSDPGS

[3] = Mitochondrial toxicity in human 786-O cells measured after 6 hrs by MitoTracker Red chloromethyl-X-rosamine based assay; assay type: cell-based, 786-0
Leishmania infantum = test: Growth inhibition of luciferase expressing Leishmania infantum axenic amastigotes infected in human THP1 cells at 10 uM measured after 72 hrs by steady-glo luminescence assay relative to control; assay type: organism-based; conditions: for growth inhibition (GI): leishmania infantum, 72 h, 10 µM; for inhibition at 10 µM: Leishmania infantum, THP-1, 72 h, read-out: GI
[4] = Selectivity ratio of IC50 for Leishmania major pteridine reductase 1 to IC50 for N-terminal His-tagged Trypanosoma brucei pteridine reductase 1
[5] = Cytotoxicity against human THP1 cells after 72 hrs by MTT assay; assay type: cell-based, THP-1; conditions: read-out: NOAEL
Trypanosoma brucei [6] = test: Inhibition of N-terminal His-tagged Trypanosoma brucei pteridine reductase 1 at 50 uM using di-hydrobiopterine as substrate measured at 1 min interval for 50 mins in presence of NADPH relative to control
Summary of the method: (§1)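 Photometric PTR1 assay with NADPH and dihydrobiopterin substrate. H₄B formation is coupled non-enzymatically to cytochrome c reduction, read as signal increase at 550 nm.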

[7] = Cytotoxicity against human U2OS cells assessed as reduction in cell number; assay type: cell-based
[8] = Inhibition of N-terminal His-tagged Trypanosoma brucei pteridine reductase 1 using di-hydrobiopterine as substrate measured at 1 min interval for 50 mins in presence of NADPH; summary of the method: as §1
Pteridine reductase 1 = target: T2, Pteridine reductase 1 (Leishmania major, UniProt Q01782); test: Inhibition of Leishmania major pteridine reductase 1 using di-hydrobiopterine as substrate in presence of NADPH; summary of the method: as §1
T2 sequence (Q01782 whole entry): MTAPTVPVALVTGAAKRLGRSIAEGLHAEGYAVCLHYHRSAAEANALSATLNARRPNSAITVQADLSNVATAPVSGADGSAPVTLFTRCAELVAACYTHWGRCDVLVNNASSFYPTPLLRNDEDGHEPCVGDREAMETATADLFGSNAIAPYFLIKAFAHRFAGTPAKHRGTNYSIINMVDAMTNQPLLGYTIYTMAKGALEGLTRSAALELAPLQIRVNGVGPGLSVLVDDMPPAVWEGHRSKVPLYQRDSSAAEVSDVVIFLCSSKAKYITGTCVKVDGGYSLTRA

[9] = target: T3, Pteridine reductase 1 (Leishmania major) (UniProt Q01782); test: Inhibition of Leishmania major pteridine reductase 1 at 50 uM using di-hydrobiopterine as substrate in presence of NADPH relative to control; summary of the method: as §1
T3 sequence (whole entry): T2 sequence (Q01782 whole entry)

[10] = Cytotoxicity against human A549 cells after 48 hrs by Celltiter-glo assay; assay type: cell-based
Trypanosoma brucei [11] = test: Inhibition of PTR1 in Trypanosoma brucei bloodstream forms assessed as potentiation of methotrexate-induced parasitic cell growth inhibition at 10 uM measured after 72 hrs by resazurin-based fluorescence assay (reference value: 19 +/- 6%)
Summary of the method: (§2)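 Bloodstream-form T. brucei resazurin assay: 72 h at 37 °C, 5% CO₂, then fluorescence at ex 540/em 620 nm. Benzothiazole was tested at 10 μM alone and with 4 μM methotrexate. The index is the combination's activity divided by the sum of the activities of 10 μM benzothiazole and 4 μM methotrexate given separately.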

Trypanosoma brucei [12] = test: Inhibition of PTR1 in Trypanosoma brucei bloodstream forms assessed as potentiation of methotrexate-induced parasitic cell growth inhibition by measuring potentiation index at 10 uM measured after 72 hrs by resazurin-based fluorescence assay relative to control (methotrexate); assay type: functional; summary of the method: as §2

Cytochrome P450 2C9, sequence (P11712 whole entry): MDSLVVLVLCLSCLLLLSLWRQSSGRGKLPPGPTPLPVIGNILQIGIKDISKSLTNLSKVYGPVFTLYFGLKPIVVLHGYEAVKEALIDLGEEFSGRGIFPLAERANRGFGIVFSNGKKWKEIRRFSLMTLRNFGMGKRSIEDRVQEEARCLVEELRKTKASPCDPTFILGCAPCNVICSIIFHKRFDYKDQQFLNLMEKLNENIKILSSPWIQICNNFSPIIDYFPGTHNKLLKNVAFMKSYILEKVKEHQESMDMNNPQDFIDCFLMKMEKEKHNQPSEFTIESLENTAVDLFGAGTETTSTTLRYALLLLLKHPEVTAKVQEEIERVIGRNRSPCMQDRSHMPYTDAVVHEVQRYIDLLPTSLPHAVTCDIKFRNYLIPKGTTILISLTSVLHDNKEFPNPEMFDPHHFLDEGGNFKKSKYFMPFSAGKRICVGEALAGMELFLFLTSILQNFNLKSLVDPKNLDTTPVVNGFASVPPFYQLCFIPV

SMILES	IC50 (Cytochrome P450 2C9) [µM]	IC50 (Cytochrome P450 2D6) [µM]	IC50 (Cytochrome P450 2C19) [µM]	IC50 (Cytochrome P450 1A2) [µM]	inhibition at 50 µM (Trypanosoma cruzi) [%]	IC50 (Cytochrome P450 3A4) [µM]	inhibition at 10 µM (Trypanosoma brucei [1]) [%]	IC50 [2] [µM]	IC50 at 6 h [3] [µM]	growth inhibition (GI) (Leishmania infantum)	Ratio IC50 [4]	MNTC at 72 h [5] [µM]	inhibition (Trypanosoma brucei [6]) [%]	GI50 [7] [µM]	IC50 [8] [µM]	inhibition [9]	GI50 at 48 h [10] [µM]	IC50 (Pteridine reductase 1; read-out: IC50) [µM]	growth inhibition (GI) (Trypanosoma cruzi)	also measured
Nc1nc2ccc(C(=O)N(Cc3ccccc3)Cc3ccc(Cl)c(Cl)c3)cc2s1	< 10	< 10	< 10	> 25	62.1	< 10	26	> 25	10 to 25	Non-Toxic	2 to 100	> 25	> 60	> 25	12	inactive	> 25	–	–	IC50 (Pteridine reductase 1): Not Active
Nc1nc2c(C(=O)NCc3ccc(Cl)c(Cl)c3)cc(O)c(O)c2s1	> 25	< 10	> 25	> 25	18.3	< 10	16	> 25	> 25	Non-Toxic	2 to 100	> 25	> 60	> 25	32.3	> 60%	> 25	36.8	–	–
N#Cc1ccc(CS(=O)(=O)c2ccc3nc(N)sc3c2)cc1	> 25	< 10	10 to 25	> 25	–	< 10	9 to 13	> 25	> 25	Non-Toxic	2 to 100	> 25	> 60	> 25	3	55.5%	> 25	–	Non-Toxic	growth inhibition (GI) (Trypanosoma brucei [11]): 48%; Ratio (Trypanosoma brucei [12]): 1.5
Nc1nc2c(C(=O)N(Cc3ccccc3)Cc3ccc(Cl)c(Cl)c3)cc(O)c(O)c2s1	< 10	< 10	10 to 25	< 10	–	< 10	25	< 10	> 25	Non-Toxic	2 to 100	10 to 25	> 60	10 to 25	11.4	> 60%	> 25	15.2	Non-Toxic	–
COC(=O)C1CCN(C(=O)c2ccc(CS(=O)(=O)c3ccc4nc(N)sc4c3)cc2)CC1	< 10	< 10	< 10	> 25	–	< 10	–	> 25	> 25	Non-Toxic	2 to 100	> 25	> 60	> 25	24.3	> 60%	> 25	50	Non-Toxic	growth inhibition (GI) (Trypanosoma brucei [1]; trypanosoma brucei, 10 µM): Non-Toxic
COC(=O)c1ccc(CNC(=O)c2ccc3nc(N)sc3c2)cc1	10 to 25	> 25	> 25	> 25	–	> 25	16	> 25	> 25	Non-Toxic	2 to 100	> 25	> 60	> 25	16.5	> 60%	> 25	36	Non-Toxic	–
Nc1nc2ccc(C(=O)NCc3ccc(Cl)c(Cl)c3)cc2s1	> 25	< 10	< 10	> 25	–	< 10	5	> 25	< 10	–	2 to 100	> 25	> 60	> 25	5.4	> 60%	> 25	15.3	Non-Toxic	inhibition at 10 µM (Leishmania infantum): 5%
Nc1nc2ccc(SCc3ccccc3)cc2s1	> 25	< 10	< 10	< 10	–	10 to 25	14	> 25	> 25	Non-Toxic	2 to 100	10 to 25	> 60	> 25	1.9	> 60%	> 25	81	Non-Toxic	–
Nc1nc2ccc(C(=O)NCCc3c[nH]c4ccccc34)cc2s1	> 25	> 25	10 to 25	> 25	1.64	> 25	27	> 25	> 25	Non-Toxic	2 to 100	> 25	> 60	> 25	23.3	inactive	> 25	–	–	IC50 (Pteridine reductase 1): Not Active
COC(=O)c1ccc(CS(=O)(=O)c2ccc3nc(N)sc3c2)cc1	10 to 25	< 10	< 10	> 25	–	10 to 25	14	> 25	> 25	–	2 to 100	> 25	> 60	> 25	> 100	> 60%	> 25	65.9	Non-Toxic	inhibition at 10 µM (Leishmania infantum): 12%
Nc1nc2ccc(C(=O)NC(c3ccccc3)c3ccccc3)cc2s1	< 10	< 10	< 10	> 25	37.8	< 10	10	> 25	> 25	–	2 to 100	> 25	> 60	> 25	18.5	> 60%	> 25	88.5	–	inhibition at 10 µM (Leishmania infantum): 15%

Reference: ChEMBL document CHEMBL4387708, “Enhancement of Benzothiazoles as Pteridine Reductase-1 Inhibitors for the Treatment of Trypanosomatidic Infections” (J Med Chem, 2019)
